Test results reported in ChEMBL document CHEMBL1149884, “Investigating biological activity spectrum for novel quinoline analogues 2: hydroxyquinolinecarboxamides with photosynthesis-inhibiting activity” (Bioorg Med Chem, 2008).
The source made the active and inactive calls. The rule behind the calls is not given here.

Legend:
[1] = Lipophilicity, log K of the compound; type: physicochemical
Procedure, shortened: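 Isocratic RP-HPLC on end-capped C18 column, methanol as organic modifier. Retention times taken in minutes. Capacity factor K derived from them, and log K used as a lipophilicity index.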

Spinacia oleracea = test: Herbicidal activity in Spinacia oleracea assessed as inhibition of photosynthetic electron transport by decrease in oxygen evolution; type: functional
Procedure, shortened: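 Spinach chloroplast PET measured as oxygen evolution in phosphate buffer (0.02 mol/L, pH 7.2) with sucrose 0.4 mol/L, MgCl₂ 0.005 mol/L, NaCl 0.015 mol/L. Chl 30 mg/L, halogen lamp irradiation (~100 W/m², 10 cm, water filter), 22 °C. IC50 = molar concentration giving 50% decrease in oxygen evolution vs untreated control.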

Chlorella vulgaris = test: Herbicidal activity against Chlorella vulgaris Beij assessed as decrease in chlorophyll content after 7 days; type: functional, organism-based; details: for IC50: 168 h
Procedure, shortened: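 C. vulgaris grown statically at room temperature (16 h light/8 h dark, 80 µmol/m² s PAR, pH 7.2), starting Chl 0.01 mg/L. Exposed 7 days to 100, 75, 50, 25, 8.3, 4.2, 0.83 µmol/L (DMSO ≤0.25%, matched DMSO controls). Chl read spectrophotometrically after methanol extraction. IC50 = 50% Chl decrease vs control, else mean % of control over 100–0.83 µmol/L ± SD.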

| SMILES | log K [1] | log K ([1]; octanol/water) | Activity (Spinacia oleracea) | Activity (Chlorella vulgaris) | IC50 (Spinacia oleracea) [µM] | IC50 (Chlorella vulgaris) [µM] |
| --- | --- | --- | --- | --- | --- | --- |
| Cc1ccc2ccc(C(=O)NCCc3ccccc3)c(O)c2n1 | 0.2404 | – | inactive | – | – | – |
| Cc1ccc2c(O)c(C(=O)Nc3ccc(Cl)cc3)ccc2n1 | 0.3812 | – | – | – | 265 | 23.8 |
| COc1ccc(CNC(=O)c2ccc3ccc(C)nc3c2O)cc1 | 0.2843 | – | inactive | – | – | 4.8 |
| Cc1ccc2c(O)c(C(=O)NCCCNC(=O)c3ccc4nc(C)ccc4c3O)ccc2n1 | 0.1203 | – | – | – | 819 | 19.5 |
| Cc1ccc2ccc(C(=O)NCCc3ccc(F)cc3)c(O)c2n1 | 0.3342 | – | inactive | – | – | 15.9 |
| CN(C)C(=O)Nc1ccc(Cl)c(Cl)c1 [DCMU] | – | – | – | – | 1.9 | – |
| Cc1ccc(CNC(=O)c2ccc3nc(C)ccc3c2O)cc1 | 0.38 | – | – | – | 468 | – |
| Cc1ccc2c(O)c(C(=O)NCCc3ccc(O)cc3)ccc2n1 | 0.3775 | – | – | – | 16 | – |
| Cc1ccc2c([N+](=O)[O-])cc(C(=O)NC(C)c3ccc(F)cc3)c(O)c2n1 (stereo unspecified) | 0.4283 | – | – | – | 8.7 | 43.6 |
| Cc1ccc2ccc(C(=O)NCCCNC(=O)c3ccc4ccc(C)nc4c3O)c(O)c2n1 | 0.1168 | – | inactive | – | – | 149 |
| Cc1ccc2ccc(C(=O)NNC(=O)c3ccccc3O)c(O)c2n1 | – | 0.6361 | inactive | inactive | – | – |
| Cc1ccc(CNC(=O)c2cc([N+](=O)[O-])c3ccc(C)nc3c2O)cc1 | 0.4304 | – | – | inactive | 107 | – |
| Cc1ccc2c(O)c(C(=O)Nc3ccc4c(O)c(C(=O)O)cc([N+](=O)[O-])c4n3)ccc2n1 | 0.4072 | – | – | – | 114 | – |

More lines, main results first:

| log K [1] | log K ([1]; octanol/water) | SMILES | Activity (Spinacia oleracea) | Activity (Chlorella vulgaris) | IC50 (Spinacia oleracea) [µM] | IC50 (Chlorella vulgaris) [µM] |
| --- | --- | --- | --- | --- | --- | --- |
| 0.2629 | – | Cc1ccc2ccc(C(=O)NCCO)c(O)c2n1 | inactive | inactive | – | – |
| 0.4087 | – | COc1ccc(CNC(=O)c2cc([N+](=O)[O-])c3ccc(C)nc3c2O)cc1 | – | inactive | 137 | – |
| 0.3389 | – | Cc1ccc2ccc(C(=O)NCc3ccc(F)cc3)c(O)c2n1 | inactive | – | – | 158 |
| 0.372 | – | Cc1ccc2ccc(C(=O)NC(C)c3ccc(F)cc3)c(O)c2n1 (stereo unspecified) | inactive | – | – | 83.3 |
| 0.4136 | – | Cc1ccc2c([N+](=O)[O-])cc(C(=O)NCc3ccc(F)cc3)c(O)c2n1 | – | inactive | 95 | – |
| 0.3793 | – | Cc1ccc(CNC(=O)c2ccc3ccc(C)nc3c2O)cc1 | inactive | – | – | 7.2 |
| 0.5075 | – | Cc1ccc2ccc(C(=O)NCCCCc3ccccc3)c(O)c2n1 | inactive | – | – | 8.5 |
| 0.612 | – | Cc1ccc2c(O)c(C(=O)NC(=O)NC(=O)c3ccc4nc(C)ccc4c3O)ccc2n1 | – | – | 833 | 5.5 |
| 0.3663 | – | Cc1ccc2c(O)c(C(=O)NC(C)c3ccc(F)cc3)ccc2n1 (stereo unspecified) | – | – | 426 | – |
| 0.2812 | – | Cc1ccc2ccc(C(=O)NCc3ccccc3)c(O)c2n1 | inactive | – | – | 17.2 |
| 0.4173 | – | Cc1ccc2c(O)c(C(=O)NCCCCc3ccccc3)ccc2n1 | – | – | 7.2 | 10.9 |
| 0.4021 | – | Cc1ccc2c([N+](=O)[O-])cc(C(=O)NCc3ccccc3)c(O)c2n1 | – | inactive | 32 | – |
| 0.1109 | – | Cc1ccc2ccc(C(=O)NCCNC(=O)c3ccc4ccc(C)nc4c3O)c(O)c2n1 | inactive | – | – | 93.7 |
